Results on 96 compounds are retold here after ChEMBL document CHEMBL4513216, “Probing the Open Global Health Chemical Diversity Library for Multistage-Active Starting Points for Next-Generation Antimalarials” (ACS Infect Dis, 2020).

This data set is described as follows: Toxicity liver stage against HepG2, at 10uM. The following applies: human, HepG2-A16-CD81EGFP cells; read-out: INHIBITION
In kind it is cell-based. Also on record: test concentration 10 uM, cell line HepG2-A16-CD81EGFP. A digest of the protocol: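 Uninfected HepG2-A16-CD81EGFP cells, 3 × 10^3 per well, 1536-well, plated on prespotted compound at 10 μM final, parasite-free screening media added to match infected plates; puromycin 10 μM positive, DMSO 0.5% negative; run in parallel with 48 h PbLuc assay at 37 °C, 5% CO2; viability by CellTiter-Glo luminescence, normalized to controls.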
On to `OCCc1cc(CC2(NCc3ccc(C(F)(F)F)cc3)COC2)no1`, for which the cytotoxicity at 10 µM is -4.41%. To `c1cncc(O[C@H]2COCCN(Cc3c[nH]c4ccccc34)C2)c1` belongs 0.208%; to `Cc1[nH]c2nc(CNc3cccc(Cl)c3)nn2c(=O)c1C`, 0.0924%.

`CC(C)NC(=O)N(Cc1cc(O)nc2ccccc12)C(C)C`: the cytotoxicity at 10 µM was 0.266%. Regarding `O=C(NCCc1cccc(F)c1)C1(n2cnnn2)CCCCC1`, the cytotoxicity at 10 µM was 1.04%. To `Cc1ncn(CCNC(=O)Nc2ccccc2)c(=O)c1C` belongs -4.39%; to `O=C(COc1ccc(-n2cccn2)nn1)NC1CCCCC1`, -1.03%. As to `Cn1nccc1-c1nc2c(cc1C(=O)O)CCN(CC1CC1)CC2`, the cytotoxicity at 10 µM was -119%. To `CC(=O)N1CCO[C@@H]2CN(S(=O)(=O)c3ccccc3F)C[C@@H]2C1` belongs 12.6%; to `COCC1c2nnn(C)c2CCN1C(=O)Cc1ccc2c(c1)OCO2` (stereo unspecified), 9.46%. As for `O=C(NCC1CC1)[C@@H]1C[C@@H]2CCN(Cc3ccoc3)C[C@@H]2O1`, the cytotoxicity at 10 µM was -2.65%. To `CCN1C[C@@H]2CN(C(=O)c3ccsc3)C[C@@H]2C1=O` belongs -6.57%. To `O=C1CC(c2ccc(C(=O)O)cc2)c2ncn(-c3ccc(F)cc3)c2N1` (stereo unspecified) belongs -3.67%; to `CC(=O)N1CCN(C(=O)c2sc(-c3ccccc3F)nc2C)CC1`, -3.3%. As to `O=C(Cn1cc(-c2ccccc2)ncc1=O)NC1CCCCC1`, the cytotoxicity at 10 µM is -8.03%. In the case of `CC(=O)c1c(O)n(C)c2ccc(C)cc12`, the cytotoxicity at 10 µM amounted to 8.58%. For `Cc1ccc(-c2csc(N)c2C#N)cc1`, the cytotoxicity at 10 µM was -1.61%. With `Cc1ccc(C(=O)Nc2c(C(=O)N(C)C)nn(C)c2C)cc1`, the cytotoxicity at 10 µM is 5.59%. The result for `Cc1nc(NCc2ccc(F)cc2)cc(C(=O)N2CCOCC2)n1` reads -9.14%; that for `CCCNC(=O)c1cnc(N(C)C)nc1COC`, 3.17%.

For the compound `Cc1ccccc1C(=O)N1CCOC(c2ncc(CN(C)C)[nH]2)C1` (stereo unspecified), the cytotoxicity at 10 µM was 0.53%.

Turning to `Oc1cc(-c2ccsc2)nc(C2CCN(Cc3cccnc3)CC2)n1`, the cytotoxicity at 10 µM was found to be 2.95%. To `O[C@@H]1CN(Cc2cnccn2)C[C@H]1Oc1ccccc1` belongs -29.5%; to `Cc1ccnc(C2CCN(S(=O)(=O)c3cn(C)cn3)CC2)n1`, 3.24%. For the compound `CCc1ccccc1Nc1noc2c1CN(C(=O)CNC(C)=O)CC2`, the cytotoxicity at 10 µM was -20.1%. To `Cc1nc(C2CCCN2C(=O)Cc2ccc(F)cc2)nc(O)c1C` (stereo unspecified) belongs -30.4%; to `CC(C)CC(=O)Nc1ccccc1Oc1ccsc1C(=O)O`, 6.2%; to `CC(=O)NC(Cc1c[nH]c2cc(F)ccc12)C(=O)Nc1nncs1` (stereo unspecified), 1.22%. The result for `CCOC(=O)NCC(=O)Nc1nc2ccccc2n1C(C)(C)C` reads -4.62%. The result for `CN(C)S(=O)(=O)N(C)C(c1cccnc1)c1ccc(F)c(F)c1` (stereo unspecified) reads -3.53%; that for `CC(NC(=O)c1ccoc1)C(=O)N(C)Cc1ccc(O)cc1` (stereo unspecified), -3.59%; that for `COc1ccccc1CN1CCCC(n2cccn2)C1` (stereo unspecified), 2%. On to `Cc1noc(CN(Cc2ccc3c(c2)OCCO3)Cc2ccco2)n1`, for which the cytotoxicity at 10 µM is -10.8%. Take `Cn1ccc(C(=O)Nc2cccc(-c3ccc4c(c3)CCO4)n2)cc1=O`: the cytotoxicity at 10 µM is -1.26%.

For `CCN(CCCNC(=O)Nc1ccccc1C(C)C)S(C)(=O)=O`, the cytotoxicity at 10 µM was -0.132%. To `COc1ccccc1CNC(=O)N1CCCC(CO)C1` (stereo unspecified) belongs 0.91%; to `O=C(NCCc1cccnc1)NCCc1cccs1`, -1.51%. To `CC(NC(=O)NCC(C)(C)O)c1ccc(-c2cncnc2)cc1` (stereo unspecified) belongs 6.27%; to `O=C(CN1C=Nc2ccccc2S1(=O)=O)NC1CCCCC1`, 4.75%. Consider `Cc1occc1C(=O)NCC(=O)NCCOc1cccc(Cl)c1`, for which the cytotoxicity at 10 µM is 0.0264%. For `COc1c(CNCc2cccnc2OC(C)C)c(C(C)C)nn1C`, the cytotoxicity at 10 µM worked out at 11.1%.

Consider `COc1ccc(CNC(=O)CNc2cc3c(cc2Cl)OCCO3)cc1`, for which the cytotoxicity at 10 µM was -0.238%. The result for `CC(C)(C)OC(=O)N1CCC(C(=O)NCc2ccccc2)C1` (stereo unspecified) reads 17.7%. The result for `CCN1CC(C(=O)NC(C)(C)C(=O)OC)CC1=O` (stereo unspecified) reads -143%; that for `CCN(CC)Cc1ccccc1NC(=O)N(C)Cc1ccccc1O`, -1.57%; that for `NC(=O)C(Nc1cccc(CO)c1)c1ccc(Br)cc1` (stereo unspecified), 9.17%.

For the compound `CC1CCN(c2ccc(CNC(=O)NCCn3ccnc3)cn2)CC1`, the cytotoxicity at 10 µM was -9.48%. Consider `N#CCc1ccc(OCC(=O)NS(=O)(=O)c2ccc(Br)s2)cc1`, for which the cytotoxicity at 10 µM is -5.46%.

Regarding `Cc1cc(NS(=O)(=O)CC2CCCCO2)ccc1F` (stereo unspecified), the cytotoxicity at 10 µM is -11.7%. To `N#Cc1c(F)cccc1NCCCOCC1CCOCC1` belongs -1.25%; to `CC(C)(C(=O)NCc1n[nH]c(=O)[nH]1)c1ccc(F)cc1`, 7.52%; to `Cc1cccnc1NC(=O)C1CCCN1Cc1ccccc1` (stereo unspecified), 10.2%. Take `Cc1ccc(S(=O)(=O)N2CCC3(CC(C(=O)NCC(C)C)=NO3)C2)cc1` (stereo unspecified): the cytotoxicity at 10 µM was -0.819%.

For `Cn1cc(-c2cnc(N3CCOCC3)nc2)cc1C(=O)N1CCOCC1`, the cytotoxicity at 10 µM was found to be 9.8%. Consider `N#Cc1c(N)nc2c(c1-c1cnc(N3CCCC3)nc1)COCC2`, for which the cytotoxicity at 10 µM amounted to 10.5%. The result for `CCN1CC(CN(C)Cc2nc(-c3cccc(C)c3)oc2C)CC1=O` (stereo unspecified) reads -9.8%.

As to `COc1ccccc1OCCCn1c(C)c(C)oc1=O`, the cytotoxicity at 10 µM stood at 0.129%. Turning to `O=C(c1ccc(Cl)cc1)N1CCC2(CC1)C(=O)Nc1ccccc12`, the cytotoxicity at 10 µM was -145%.

As for `c1ccc(SCCN2CCN(CCn3cncn3)CC2)cc1`, the cytotoxicity at 10 µM is -2.88%. In the case of `CCc1nc(C)c(-c2nccn2CC2CCCCO2)[nH]1` (stereo unspecified), the cytotoxicity at 10 µM turned out to be 3.98%. To `Cn1ncnc1-c1ccnc(NCc2ccccn2)n1` belongs -2.46%; to `CCC[C@H]1CN(S(C)(=O)=O)C[C@@H]1NC(=O)CCCn1ccnc1`, 4.47%; to `Cc1cc(CN2CCC(CNC(=O)c3ccc(C#N)cc3)C2)[nH]n1` (stereo unspecified), -138%. To `COc1cc(-c2nc(C3CC3)nn2-c2ccnc(C)c2)nc(OC)n1` belongs 2.64%; to `Cc1nccn1C1(C(=O)O)CCN(Cc2ccc3c(c2)OCCO3)CC1`, -1.53%. Take `CCC[C@@H]1CN(Cc2c[nH]c(CC3CCCC3)n2)C[C@H]1C(=O)O`: the cytotoxicity at 10 µM was determined as 4.86%. To `Cc1csc2c(N3CCNC(C(=O)N4CCCC4)C3)ncnc12` (stereo unspecified) belongs -5.6%. As to `O=C(CC(F)(F)F)N1CCc2[nH]nc(-c3ccc4c(c3)OCO4)c2C1`, the cytotoxicity at 10 µM is -149%. To `Fc1ccc(NC2CCCN(Cc3ccncc3)C2)cc1` (stereo unspecified) belongs 3.58%; to `CN(CCc1cn[nH]c1)C(=O)C1CC(=O)N(Cc2cccnc2)C1` (stereo unspecified), -0.812%.

On to `COc1cccc2c1OCC(CNC(=O)CCCN1CCOCC1)C2` (stereo unspecified), for which the cytotoxicity at 10 µM amounted to 16.6%. On to `COc1ccccc1[C@@H]1CN(C(=O)c2csc(C)n2)C[C@H]1C(=O)O`, for which the cytotoxicity at 10 µM was found to be 4.98%. To `CCCn1ncc2c(C(=O)Nc3cnn(CC)c3C)cc(C3CC3)nc21` belongs -0.842%. To `Cc1nc(CN2CCCC(NCc3cnn(C)c3)C2)no1` (stereo unspecified) belongs -2.53%. For `CC(C)Cc1cc(NC(=O)c2cccnc2)n(C)n1`, the cytotoxicity at 10 µM was -7.09%. For the compound `O=C(NCc1ccc(Cl)s1)NCc1nnc2n1CCCCC2`, the cytotoxicity at 10 µM is -2.06%. The result for `CCc1ncc2c(n1)CN(Cc1nc(-c3cccnc3)no1)CC2` reads -1.62%. The result for `CCn1cc(NC(=O)C2CCN(CC(=O)NC3CCCC3)CC2)cn1` reads -6.52%; that for `Cc1nc(C)n(CC2CCCN(c3ccc(C#N)cn3)C2)n1` (stereo unspecified), -9.67%; that for `Cc1cc(C2CCCN2Cc2cc(=O)n(C)c(=O)n2C)no1` (stereo unspecified), -20.6%. As for `COc1ccc(OCCC(=O)N2CCCC2Cn2cccn2)cc1` (stereo unspecified), the cytotoxicity at 10 µM is -39%.

`CCc1csc(C2CCCN(C(=O)c3ccc4[nH]nnc4c3)C2)n1` (stereo unspecified): the cytotoxicity at 10 µM is -17.1%.

For `CN(Cc1ccco1)C(=O)CN1CCCC1Cn1cccn1` (stereo unspecified), the cytotoxicity at 10 µM came to 1.55%. As to `CCn1cnnc1CNC(=O)c1cc(Cl)ccc1OC`, the cytotoxicity at 10 µM was 5.87%. As to `O=C(Nc1cccnc1)[C@@H]1COC[C@H]2CN(C3CCCC3)C[C@H]21`, the cytotoxicity at 10 µM was 5.74%. To `CCOCc1cnc2n1CCN(Cc1cccs1)C2C` (stereo unspecified) belongs 11.3%.

`Cc1cccc(CN2C[C@@H](NC(=O)C3CC3)[C@H]3OCCC[C@H]32)n1`: the cytotoxicity at 10 µM worked out at 7.8%. In the case of `CC(=O)N1CC[C@@H]2CN(Cc3ccncc3)S(=O)(=O)[C@@H]2CC1`, the cytotoxicity at 10 µM amounted to 5.07%. As for `c1ncn(Cc2cn3c(n2)CN(CC2CCCCC2)CC3)n1`, the cytotoxicity at 10 µM was -123%. To `O=C(c1cocn1)N1CC[C@H]2OCC[C@@]2(COc2ncccc2F)C1` belongs -127%; to `c1cc(CN2Cc3nccn3CC(Cn3cncn3)C2)ccn1` (stereo unspecified), -134%.

For the compound `Cc1nc(CN2C[C@@H](NC(=O)C3CCC3)[C@H]3COC[C@H]32)cs1`, the cytotoxicity at 10 µM came out at 7.58%. To `CN(C)C(=O)COC[C@]12COC[C@H]1CN(Cc1ccccc1)C2` belongs -5.78%; to `CC(=O)N1C[C@H]2CC[C@@H](C1)N(S(=O)(=O)c1ccc(F)cc1Cl)C2`, -0.756%; to `CCn1cc(-n2cc3nc(N4CCC(O)CC4)[nH]cc-3c2=O)cn1`, 5.01%. Consider `CC(C)CS(=O)(=O)N1C[C@@H]2C[C@H](C(=O)Nc3cccnc3)[C@H](C1)O2`, for which the cytotoxicity at 10 µM was -1.55%.
